RPL19A-GFP yeast – RPL19A-GFP expression modulators in yeast, primary screen, cell-based, S. cerevisiae, multiplex flow cytometry, MLPCN. percent response vs DMSO, % at 10 µM. S. cerevisiae RPL19A-GFP strain, 3 h; active compounds read low. 0.3% of 330,000 active;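 active means percent response vs DMSO below 50%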;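 further: median channel GFP fluorescence of the barcoded RPL19A-GFP strain; ratio of sample median GFP to plate DMSO average so 100% = DMSO; lower means less RPL19A-GFP as with rapamycin TOR inhibition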
MEP2 TOR yeast – modulators of MEP2-GFP levels in yeast, primary screen, S. cerevisiae, multiplex flow cytometry, MLPCN library | S. cerevisiae MEP2-GFP strain, 3 h; 100% = DMSO control level | AID 2016, 2009 | GFP response vs DMSO, % at 10 µM | 0.51% of 330,000 active;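 active means GFP response versus DMSO above a set limit, roughly screen mean plus 3 SD, cut at about 180% in these data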;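 further: median GFP fluorescence of the barcode-gated MEP2-GFP cells per well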
AGP1-GFP MLPCN – modulators of AGP1-GFP expression in yeast TOR pathway, primary screen, cell-based, multiplex flow cytometry, S. cerevisiae, MLPCN library | 3 h; GFP as percent of DMSO wells | GFP response vs DMSO, % at 10 µM | 0.02% of 320,000 active | AID 2066, 2009;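 active means GFP response relative to DMSO above a set limit, near screen average plus 3 SD, cut at about 150% in these data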;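 further: median GFP channel fluorescence of the gated AGP1 strain per well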
T cell modulator – modulators of CD8 T cell-vesicle binding, primary screen, mouse 2C CD8+ T cells, flow cytometry | 2C CD8+ T cell-vesicle binding; active compounds read low | response (vesicle binding), % at 7 µM | 0.068% of 330,000 active | AID 2052, 2009;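 active means response, share of CD8 T cells binding vesicles, and their 90th percentile fluorescence all below set limits, cut at about 80% in these data, passing the limit was not always enough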;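 further: values below 100% mean blocked vesicle binding to the CD8+ T cells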
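Incubation: binding step 1.5 h, 37 °C, antibody labelling 20 min, ice; system: murine 2C transgenic CD8+ T lymphocytes; technique: cytometric PE anti-B7-1 and Alexa647 anti-CD8 signals after 1% paraformaldehyde fixation; also added: QL9-charged Drosophila Ld/ICAM-1/B7-1 vesicles; control set: naked versus QL9-loaded vesicles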
LAP4-GFP MLPCN – modulators of LAP4-GFP expression in yeast, primary screen, S. cerevisiae, multiplex flow cytometry, MLPCN library | GFP response vs DMSO, % at 10 µM | 0.34% of 320,000 active | 3 h; median GFP as percent of DMSO wells;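 active means GFP response vs DMSO above a set limit, about the screen mean plus 3 SD, cut at about 150% in these data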
CIT2 TOR yeast – modulators of CIT2-GFP expression in yeast, primary screen, S. cerevisiae, GFP fusion, multiplex flow cytometry, MLPCN library. 0.065% of 320,000 active. AID 2029, 2009. GFP response vs DMSO, % at 10 µM. S. cerevisiae CIT2-GFP strain, 3 h; 100 means same as DMSO wells;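 active means GFP response relative to DMSO above a set limit, near the screen mean plus 3 SD, cut at about 150% in these data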;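 further: ratio of well median GFP fluorescence to mean of DMSO wells on the plate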
LAP4-GFP pick2 – LAP4-GFP expression modulators in yeast, confirmation, cell-based, second cherry pick, flow cytometry | 20% of 590 active | S. cerevisiae LAP4-GFP strain, 3 h | shares compounds with LAP4-GFP MLPCN | GFP response vs DMSO, % at 10 µM | AID 2621, 2010;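 active means GFP signal as percent of the solvent control above about 150%, meaning raised reporter expression, limit read from the data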;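 further: ratio of well median GFP fluorescence to plate DMSO mean so 100% = DMSO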
MEP2 cherry2 – modulators of MEP2-GFP levels in yeast, confirmation, S. cerevisiae, flow cytometry GFP, second cherry picks; 10% of 590 active; shares compounds with LAP4-GFP MLPCN; GFP response vs DMSO, % at 10 µM; AID 2622, 2010; S. cerevisiae MEP2-GFP strain, 3 h;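 active means GFP signal above 150% of the solvent control wells, that is a rise of more than half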;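 further: median channel GFP fluorescence of all gated yeast cells per well; ratio of median GFP to plate DMSO average so 100% = DMSO level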
RPL19A-GFP pick2 – RPL19A-GFP modulators in TOR pathway yeast, confirmation, cell-based, S. cerevisiae, flow cytometry, second cherry pick | S. cerevisiae RPL19A-GFP strain, 3 h; active compounds read low; 100% means same as DMSO wells | 3% of 590 active | AID 2623, 2010 | shares compounds with LAP4-GFP MLPCN | GFP response vs DMSO, % at 10 µM;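 active means under 65% GFP response relative to DMSO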;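 further: median GFP channel fluorescence per well over the all cells gate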
CIT2 GFP CP2 – modulators of CIT2-GFP expression in yeast, confirmation, flow cytometry, second cherry pick, single plex. shares compounds with LAP4-GFP MLPCN. S. cerevisiae CIT2-GFP strain, 3 h; DMSO control wells read 100%. GFP response vs DMSO, % at 10 µM. 8% of 590 active. AID 2624, 2010;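 active means GFP response vs DMSO above about 150%, limit read from the data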;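 further: median green fluorescence per well over all gated yeast cells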
AGP1 GFP CP2 – AGP1-GFP expression modulators, hit retest, confirmation, cell-based, flow cytometry, S. cerevisiae, cherry pick set 2; percent response vs DMSO, % at 10 µM; 590 tested, under 10 active; S. cerevisiae AGP1-GFP strain, 3 h; shares compounds with LAP4-GFP MLPCN;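 active means over 150 percent of DMSO response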;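 further: median GFP channel fluorescence over all cells without mother daughter split; sample median GFP divided by mean DMSO control so 100% equals DMSO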
s288c autofluor – compound autofluorescence in yeast s288c, dose response, artefact control for yeast TOR pathway GFP screen, s288c strain | shares compounds with LAP4-GFP MLPCN | S. cerevisiae s288c, 520 nm autofluorescence, flow cytometry, 3 h; active compounds read high; zero means same as solvent-only cells | fluorescence change (kMESF span) at 33 µM | 610 tested, under 10 active | AID 2757, 2010;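 active means fluorescence span over the dose series, or activity score, above about 33, limit read from the data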
s288c autofl DR – autofluorescence of compounds in yeast s288c, dose response, artefact control for yeast TOR pathway GFP screen, primary hits, KU SAR, s288c parental; shares compounds with LAP4-GFP MLPCN; S. cerevisiae s288c parental, compound autofluorescence, flow cytometry, 3 h; fluorescence change (span) at 33 µM; 110 tested, under 10 active;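 active means fluorescence change span, or the activity score built from it, above 25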
TORC1 bypass – wild-type yeast growth inhibition sparing TORC1 bypass cells, mechanism study for yeast TOR pathway GFP screen, BY4741 wild type, TORC1 bypass strain; shares compounds with LAP4-GFP MLPCN; S. cerevisiae BY4741 spot growth rating, 48-72 h; active compounds read low; growth rating (0-3) at 30 µM; 120 tested, under 10 active; AID 504456, 2011;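 active means growth rating at most 1 for wild type yeast while the TORC1 bypass strain still grows fully, rated 3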
* marks the source's active call; other numbers are inactive results; i = inactive; · = not tested or not shown. In the library only some 0.96% were active in any assay of this set; here they are far more common.

SMILES	RPL19A-GFP yeast	MEP2 TOR yeast	AGP1-GFP MLPCN	T cell modulator	LAP4-GFP MLPCN	CIT2 TOR yeast	others
O=C(Cc1ccc(Cl)cc1)NCCCNC(=O)c1cccnc1	101.9	119.1	103.7	i	110.0	104.3
CCOC(=O)c1c(C)oc2c1c(C(c1ccncc1)N1CCOCC1)c(O)c1ccccc12 (configuration not stated)	89.2	93.4	·	467.0	185.2*	92.1	s288c autofluor=2.62
CCOc1cc(C=C2C(=O)c3ccccc3C2=O)ccc1OCC(=O)Nc1ccc(C)cc1	104.5	109.3	108.5	130.6	109.5	104.9	LAP4-GFP pick2=96.2;MEP2 cherry2=99.8;RPL19A-GFP pick2=101.9;CIT2 GFP CP2=100.7;AGP1 GFP CP2=99.6;s288c autofluor=-0.2
Cc1ccc(NC(=O)C2C3CCC(O3)C2C(=O)O)c(Br)c1 (configuration not stated)	107.7	106.8	103.6	163.8	99.7	106.3
CCc1nc2ccccc2c(=O)n1NC(=O)c1c(O)c2ccccc2n(CC)c1=O	53.5	123.9	39.5	160.9	86.8	102.6	LAP4-GFP pick2=125.2;MEP2 cherry2=223.6*;RPL19A-GFP pick2=42.2*;CIT2 GFP CP2=168.3*;AGP1 GFP CP2=43.8;s288c autofluor=1.4
Cc1cccc(C)c1NC(=O)CNC(=O)C(C)NC(C)c1ccccc1Br (configuration not stated)	98.4	98.5	102.1	46.4	97.7	111.6
CC(=O)NCCc1c(C)n(Cc2ccccc2)c2ccccc12	101.2	102.1	95.2	302.1	90.6	97.5
CC(C)(C)c1ccc(OCCC(=O)OCC(=O)N2c3ccccc3NC(=O)C2(C)C)cc1	88.3	92.2	99.5	356.2	98.6	81.1
Cc1onc(-c2ccccc2Cl)c1C(=O)Nc1cccc2nsnc12	109.9	103.4	103.4	286.7	105.9	95.2

Bioassay records from PubChem.
